“And” between values parts separate entries of the source, which are not always exact repeats. Identical values can stand only once.
Tests used:
Rattus norvegicus [1] = assay: Biodistribution in rat liver after 10 min of intravenous injection at a dose of […]; assay type: ADME, organism-based; settings: in vivo
Method in brief: (§1)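 Female Sprague–Dawley rats (140–160 g, four per time point), fed ad lib, ether-anesthetized just before injection. Radiotracer bound to human serum albumin in ethanol–saline, given by femoral vein (≈50 μCi/rat). Rats sacrificed at 5, 10, 15, 30 or 60 min. Tissues excised and weighed, activity measured by γ-counting, expressed as %ID/g.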

Rattus norvegicus [2] = assay: Biodistribution in rat muscle after 5 min of intravenous injection at a dose of […]; assay type: ADME, organism-based, Muscle tissue; settings: in vivo; method in brief: as §1
Rattus norvegicus [3] = assay: Biodistribution in rat heart after 5 min of intravenous injection at a dose of […]; assay type: ADME, organism-based; settings: in vivo; method in brief: as §1
Rattus norvegicus [4] = assay: Biodistribution in rat lung after 1 hr of intravenous injection at a dose of […]; assay type: ADME, organism-based; settings: in vivo; method in brief: as §1
Rattus norvegicus [5] = assay: Biodistribution in rat muscle after 15 min of intravenous injection at a dose of […]; assay type: ADME, organism-based, Muscle tissue; settings: in vivo, 0.25 h; method in brief: as §1
Rattus norvegicus [6] = assay: Biodistribution in rat liver after 30 min of intravenous injection at a dose of […]; assay type: ADME, organism-based; settings: in vivo, 0.5 h; method in brief: as §1
Rattus norvegicus [7] = assay: Biodistribution in rat muscle after 30 min of intravenous injection at a dose of […]; assay type: ADME, organism-based, Muscle tissue; settings: in vivo, 0.5 h; method in brief: as §1
Rattus norvegicus [8] = assay: Biodistribution in rat blood after 30 min of intravenous injection at a dose of […]; assay type: ADME, organism-based; settings: in vivo, 0.5 h; method in brief: as §1
Rattus norvegicus [9] = assay: Biodistribution in rat liver after 15 min of intravenous injection at a dose of […]; assay type: ADME, organism-based; settings: in vivo, 0.25 h; method in brief: as §1
Rattus norvegicus [10] = assay: Biodistribution in rat lung after 5 min of intravenous injection at a dose of […]; assay type: ADME, organism-based; settings: in vivo; method in brief: as §1
Rattus norvegicus [11] = assay: Biodistribution in rat heart after 10 min of intravenous injection at a dose of […]; assay type: ADME, organism-based; settings: in vivo; method in brief: as §1
Rattus norvegicus [12] = assay: Biodistribution in rat kidney after 30 min of intravenous injection at a dose of […]; assay type: ADME, organism-based; settings: in vivo, 0.5 h; method in brief: as §1
Rattus norvegicus [13] = assay: Biodistribution in rat kidney after 15 min of intravenous injection at a dose of […]; assay type: ADME, organism-based; settings: in vivo, 0.25 h; method in brief: as §1
Rattus norvegicus [14] = assay: Biodistribution in rat blood after 15 min of intravenous injection at a dose of […]; assay type: ADME, organism-based; settings: in vivo, 0.25 h; method in brief: as §1
Rattus norvegicus [15] = assay: Biodistribution in rat lung after 15 min of intravenous injection at a dose of […]; assay type: ADME, organism-based; settings: in vivo, 0.25 h; method in brief: as §1
Rattus norvegicus [16] = assay: Biodistribution in rat blood after 5 min of intravenous injection at a dose of […]; assay type: ADME, organism-based; settings: in vivo; method in brief: as §1
Rattus norvegicus [17] = assay: Biodistribution in rat blood after 10 min of intravenous injection at a dose of […]; assay type: ADME, organism-based; settings: in vivo; method in brief: as §1
Rattus norvegicus [18] = assay: Biodistribution in rat kidney after 10 min of intravenous injection at a dose of […]; assay type: ADME, organism-based; settings: in vivo; method in brief: as §1
Rattus norvegicus [19] = assay: Biodistribution in rat heart after 15 min of intravenous injection at a dose of […]; assay type: ADME, organism-based; settings: in vivo, 0.25 h; method in brief: as §1
Rattus norvegicus [20] = assay: Biodistribution in rat lung after 30 min of intravenous injection at a dose of […]; assay type: ADME, organism-based; settings: in vivo, 0.5 h; method in brief: as §1
Rattus norvegicus [21] = assay: Biodistribution in rat liver after 1 hr of intravenous injection at a dose of […]; assay type: ADME, organism-based; settings: in vivo; method in brief: as §1
Rattus norvegicus [22] = assay: Biodistribution in rat blood after 1 hr of intravenous injection at a dose of […]; assay type: ADME, organism-based; settings: in vivo; method in brief: as §1
Rattus norvegicus [23] = assay: Biodistribution in rat muscle after 1 hr of intravenous injection at a dose of […]; assay type: ADME, organism-based, Muscle tissue; settings: in vivo; method in brief: as §1
Rattus norvegicus [24] = assay: Biodistribution in rat liver after 5 min of intravenous injection at a dose of […]; assay type: ADME, organism-based; settings: in vivo; method in brief: as §1
Rattus norvegicus [25] = assay: Biodistribution in rat heart after 30 min of intravenous injection at a dose of […]; assay type: ADME, organism-based; settings: in vivo, 0.5 h; method in brief: as §1
Rattus norvegicus [26] = assay: Biodistribution in rat kidney after 5 min of intravenous injection at a dose of […]; assay type: ADME, organism-based; settings: in vivo; method in brief: as §1
Rattus norvegicus [27] = assay: Biodistribution in rat heart after 1 hr of intravenous injection at a dose of […]; assay type: ADME, organism-based; settings: in vivo; method in brief: as §1
Rattus norvegicus [28] = assay: Biodistribution in rat kidney after 1 h of intravenous injection at a dose of […]; assay type: ADME, organism-based; settings: in vivo; method in brief: as §1
Rattus norvegicus [29] = assay: Biodistribution in rat muscle after 10 min of intravenous injection at a dose of […]; assay type: ADME, organism-based, Muscle tissue; settings: in vivo; method in brief: as §1
Rattus norvegicus [30] = assay: Biodistribution in rat lung after 10 min of intravenous injection at a dose of […]; assay type: ADME, organism-based; settings: in vivo; method in brief: as §1

ID/g (Rattus norvegicus [1]): 8.38% and 8.36%
ID/g (Rattus norvegicus [2]): 0.197% and 0.183%
ID/g (Rattus norvegicus [3]): 1.675% and 0.996%
ID/g (Rattus norvegicus [4]): 1.154% and 1.08%
ID/g (Rattus norvegicus [5]): 0.221% and 0.166%
ID/g (Rattus norvegicus [6]): 8.25% and 5.62%
ID/g (Rattus norvegicus [7]): 0.222% and 0.198%
ID/g (Rattus norvegicus [8]): 0.43% and 0.329%
ID/g (Rattus norvegicus [9]): 8.195% and 6.252%
ID/g (Rattus norvegicus [10]): 1.353% and 0.945%
ID/g (Rattus norvegicus [11]): 1.372% and 1.08%
ID/g (Rattus norvegicus [12]): 1.28% and 1.301%
ID/g (Rattus norvegicus [13]): 1.105% and 1.184%
ID/g (Rattus norvegicus [14]): 0.31% and 0.373%
ID/g (Rattus norvegicus [15]): 1.165% and 1.246%
ID/g (Rattus norvegicus [16]): 0.25% and 0.116%
ID/g (Rattus norvegicus [17]): 0.171% and 0.13%
ID/g (Rattus norvegicus [18]): 1.184% and 1.343%
ID/g (Rattus norvegicus [19]): 0.981% and 1.011%
ID/g (Rattus norvegicus [20]): 1.423% and 1.173%
ID/g (Rattus norvegicus [21]): 6.944% and 4.853%
ID/g (Rattus norvegicus [22]): 0.237% and 0.157%
ID/g (Rattus norvegicus [23]): 0.237% and 0.194%
ID/g (Rattus norvegicus [24]): 8.189% and 5.94%
ID/g (Rattus norvegicus [25]): 1.813% and 0.941%
ID/g (Rattus norvegicus [26]): 1.154% and 0.994%
ID/g (Rattus norvegicus [27]): 1.159% and 0.792%
ID/g (Rattus norvegicus [28]): 1.166% and 1.238%
ID/g (Rattus norvegicus [29]): 0.198% and 0.179%
ID/g (Rattus norvegicus [30]): 1.427% and 1.272%
Compound: CCCCCCCCCCCCCCCC(=O)O [PALMITIC ACID]
